Measurements as given in ChEMBL document CHEMBL4325922, “Restoring Let-7 microRNA Biogenesis Using a Small-Molecule Inhibitor of the Protein-RNA Interaction” (ACS Med Chem Lett, 2018).
Calls of active or inactive are those of the source. No cut-off for these calls is given here.

Key:
[1] = target: T1, Protein lin-28 homolog A (Homo sapiens) (UniProt Q9H9Z2); assay: Inhibition of Cy5-preE-let-7a-1 binding to recombinant human N-terminal His6-tagged Lin28a expressed in Escherichia coli Rosetta2 (DE3) pLysS measured after 30 to 60 mins by electrophoretic mobility shift assay
T1 sequence (whole entry): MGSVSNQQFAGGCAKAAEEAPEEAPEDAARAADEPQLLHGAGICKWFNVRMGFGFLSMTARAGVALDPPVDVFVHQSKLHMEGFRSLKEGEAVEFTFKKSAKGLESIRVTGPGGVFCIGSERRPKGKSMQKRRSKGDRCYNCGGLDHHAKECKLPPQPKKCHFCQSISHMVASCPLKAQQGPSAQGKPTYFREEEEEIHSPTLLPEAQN

[2] = target: T1, Protein lin-28 homolog A (Homo sapiens); assay: Inhibition of pre-let-7g binding to recombinant human N-terminal His6-tagged Lin28a expressed in Escherichia coli Rosetta2 (DE3) pLysS assessed as increase in dicer-mediated pre-let-7g microRNA maturation at 5 to 10 uM measured after 40 mins by SYBR green2 dye based fluorescence assay
[3] = target: T1, Protein lin-28 homolog A (Homo sapiens); assay: Binding affinity to recombinant human N-terminal His6-tagged Lin28a cold shock domain expressed in Escherichia coli Rosetta2 (DE3) pLysS at 0.625 to 10 uM by surface plasmon resonance analysis
[4] = target: T1, Protein lin-28 homolog A (Homo sapiens); assay: Binding affinity to recombinant human N-terminal His6-tagged Lin28a zinc knuckle domain expressed in Escherichia coli Rosetta2 (DE3) pLysS at 0.625 to 10 uM by surface plasmon resonance analysis
Protein lin-28 homolog A = target: T2, Protein lin-28 homolog A (Homo sapiens, UniProt Q9H9Z2); assay: Binding affinity to recombinant human N-terminal His6-tagged Lin28a expressed in Escherichia coli Rosetta2 (DE3) pLysS by surface plasmon resonance analysis
T2 sequence (Q9H9Z2 whole entry): T1 sequence (whole entry)
Procedure, shortened: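 Surface plasmon resonance detecting direct binding of analyte to immobilized Lin28a, run at concentrations from 0.31 to 10 μM; binding read as a dose–response curve and Rmax calculated.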

[5] = target: Heterogeneous nuclear ribonucleoprotein A1 (Homo sapiens) (UniProt P09651); assay: Inhibition of biotinylated-preE-let-7g binding to hnRNPA1 in human JAR cells by pull down assay; format: cell-based
Procedure, shortened: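 5′-Biotinylated preE-let-7g is immobilized on streptavidin beads and incubated with proteome from JAR human choriocarcinoma cells, which express Lin28a and Lin28b. Test compound is present during binding, and target engagement is judged by the proteins pulled down.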

[6] = target: T3, Protein lin-28 homolog A/B (Homo sapiens) (UniProt Q6ZN17+Q9H9Z2); assay: Inhibition of Lin28a/Lin28b in human JAR cells assessed as increase in mature let-7a level after 20 hrs by TRIzol dye based qRT-PCR analysis; format: cell-based
Procedure, shortened: (§1)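 JAR cells (express Lin28a and Lin28b) exposed to compound for 20 h; miRNA levels quantified with U6 snRNA as endogenous control; three or more biological replicates, standard deviation, paired two-tailed t test.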

[7] = target: T3, Protein lin-28 homolog A/B (Homo sapiens); assay: Inhibition of Lin28a/Lin28b in human JAR cells assessed as increase in mature let-7b level after 20 hrs by TRIzol dye based qRT-PCR analysis; format: cell-based; procedure, shortened: as §1
[8] = target: T3, Protein lin-28 homolog A/B (Homo sapiens); assay: Inhibition of Lin28a/Lin28b in human JAR cells assessed as increase in mature let-7f level after 20 hrs by TRIzol dye based qRT-PCR analysis; format: cell-based; procedure, shortened: as §1
JAR [9] = assay: Effect on miR-20b level in human JAR cells at 5 to 10 uM after 20 hrs by TRIzol dye based qRT-PCR analysis; format: functional, cell-based; procedure, shortened: as §1
[10] = target: T1, Protein lin-28 homolog A (Homo sapiens); assay: Inhibition of Lin28a in human PA1 cells assessed as increase in mature let-7d level at 10 uM after 20 hrs by TRIzol dye based qRT-PCR analysis; format: cell-based
Procedure, shortened: (§2)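 PA-1 ovarian teratocarcinoma cells (express Lin28a) treated for 20 h; let-7 quantified relative to U6 snRNA; 4 biological replicates, standard deviation, paired two-tailed t test.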

[11] = target: T1, Protein lin-28 homolog A (Homo sapiens); assay: Inhibition of Lin28a in human PA1 cells assessed as increase in mature let-7i level at 10 uM after 20 hrs by TRIzol dye based qRT-PCR analysis; format: cell-based; procedure, shortened: as §2
PA-1 [12] = assay: Increase in mature let-7g level in Lin28a CRISPR-Cas9 knockout human PA1 cells at 10 uM after 20 hrs by qRT-PCR analysis; format: functional, cell-based
Procedure, shortened: (§3)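 PA-1 cells with Lin28a fully knocked out by CRISPR/Cas9 editing (clonal lines) treated for 20 h; let-7 levels normalized to U6 snRNA; 2 technical replicates.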

PA-1 [13] = assay: Increase in mature let-7i level in Lin28a CRISPR-Cas9 knockout human PA1 cells at 10 uM after 20 hrs by qRT-PCR analysis; format: functional, cell-based; procedure, shortened: as §3
[14] = target: T3, Protein lin-28 homolog A/B (Homo sapiens); assay: Inhibition of Lin28a/Lin28b in human JAR cells assessed as reduction in HMGA2 expression at 5 to 10 uM after 24 hrs by Western blot analysis; format: cell-based
Procedure, shortened: (§4)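 Endogenous let-7 target proteins (HMGA2, IMP1, Ras, Lin28a) detected by Western blot in JAR or PA-1 cells after 24 h compound treatment.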

[15] = target: T3, Protein lin-28 homolog A/B (Homo sapiens); assay: Inhibition of Lin28a/Lin28b in human JAR cells assessed as reduction in Ras expression at 5 to 10 uM after 24 hrs by Western blot analysis; format: cell-based; procedure, shortened: as §4
[16] = target: T3, Protein lin-28 homolog A/B (Homo sapiens); assay: Inhibition of Lin28a/Lin28b in human JAR cells assessed as reduction in Lin28a expression at 5 to 10 uM after 24 hrs by Western blot analysis; format: cell-based; procedure, shortened: as §4
[17] = target: T1, Protein lin-28 homolog A (Homo sapiens); assay: Inhibition of Lin28a in human PA1 cells assessed as reduction in HMGA2 expression at 10 uM after 24 hrs by Western blot analysis; format: cell-based; procedure, shortened: as §4
[18] = target: T1, Protein lin-28 homolog A (Homo sapiens); assay: Inhibition of Lin28a in human PA1 cells assessed as reduction in IMP1 expression at 10 uM after 24 hrs by Western blot analysis; format: cell-based; procedure, shortened: as §4
[19] = target: T1, Protein lin-28 homolog A (Homo sapiens); assay: Inhibition of Lin28a in human PA1 cells assessed as reduction in Ras expression at 10 uM after 24 hrs by Western blot analysis; format: cell-based; procedure, shortened: as §4
[20] = target: T1, Protein lin-28 homolog A (Homo sapiens); assay: Inhibition of Lin28a in human PA1 cells assessed as reduction in Lin28 expression at 10 uM after 24 hrs by Western blot analysis; format: cell-based; procedure, shortened: as §4
[21] = target: T3, Protein lin-28 homolog A/B (Homo sapiens); assay: Inhibition of Lin28a/Lin28b in human MCF7 cells assessed as reduction in IMP1 expression at 10 uM after 24 hrs by Western blot analysis; format: cell-based
[22] = target: T3, Protein lin-28 homolog A/B (Homo sapiens); assay: Inhibition of Lin28a/Lin28b in human MCF7 cells assessed as reduction in Ras expression at 10 uM after 24 hrs by Western blot analysis; format: cell-based
[23] = target: T3, Protein lin-28 homolog A/B (Homo sapiens); assay: Inhibition of Lin28a/Lin28b in human paclitaxel-resistant JAR cells assessed as reduction in IMP1 expression at 10 uM measured after 24 hrs by Western blot analysis
[24] = target: T3, Protein lin-28 homolog A/B (Homo sapiens); assay: Inhibition of Lin28a/Lin28b in human paclitaxel-resistant JAR cells assessed as reduction in MDR1 expression at 10 uM measured after 24 hrs by Western blot analysis
JAR [25] = assay: Cytotoxicity against human JAR cells after 24 hrs by WST assay; format: functional, cell-based
C2C12 = assay: Cytotoxicity against mouse C2C12 cells at 10 uM after 24 hrs by WST assay; format: cell-based; conditions: c2c12, 24 h

T3 sequence (Q6ZN17 whole entry, looked up, one chain of several): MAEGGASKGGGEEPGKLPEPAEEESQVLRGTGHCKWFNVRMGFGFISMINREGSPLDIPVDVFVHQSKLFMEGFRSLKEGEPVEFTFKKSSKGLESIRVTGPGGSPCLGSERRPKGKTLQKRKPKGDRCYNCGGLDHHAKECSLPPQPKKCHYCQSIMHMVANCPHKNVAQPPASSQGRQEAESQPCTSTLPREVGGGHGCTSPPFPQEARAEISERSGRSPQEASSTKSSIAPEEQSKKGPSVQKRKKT
Heterogeneous nuclear ribonucleoprotein A1 (Homo sapiens), sequence (P09651 whole entry): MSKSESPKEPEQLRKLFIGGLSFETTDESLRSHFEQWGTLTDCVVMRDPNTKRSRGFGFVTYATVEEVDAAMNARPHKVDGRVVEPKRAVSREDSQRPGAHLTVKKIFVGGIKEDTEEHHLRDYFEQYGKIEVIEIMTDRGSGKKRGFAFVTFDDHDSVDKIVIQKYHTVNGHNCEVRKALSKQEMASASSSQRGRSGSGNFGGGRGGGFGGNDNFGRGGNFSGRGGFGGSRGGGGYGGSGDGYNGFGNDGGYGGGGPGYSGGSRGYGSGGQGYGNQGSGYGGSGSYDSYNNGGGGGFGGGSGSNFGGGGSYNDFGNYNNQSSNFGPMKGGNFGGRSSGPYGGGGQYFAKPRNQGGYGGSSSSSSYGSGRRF

- inhibition [1]: Active
- inhibition [2]: Active
- Activity [3]: Active
- Activity [4]: inactive
- Kd (Protein lin-28 homolog A): 5.9 µM
- inhibition [5]: inactive
- inhibition [6]: Dose-dependent effect
- inhibition [7]: Dose-dependent effect
- inhibition [8]: Dose-dependent effect
- inhibition [10]: Active
- inhibition [11]: Active
- inhibition [14]: Active
- inhibition [15]: Active
- inhibition [16]: Active
- inhibition [17]: Active
- inhibition [18]: Active
- inhibition [19]: Active
- inhibition [20]: Active
- inhibition [21]: inactive
- inhibition [22]: inactive
- inhibition [23]: Active
- inhibition [24]: Active
Structure (SMILES): NC(=O)c1c(Nc2ccc(Cl)cc2Cl)[nH]c2c(Cl)ccc(Cl)c2c1=O
- Activity (JAR [9]): inactive
- Activity (PA-1 [12]): inactive
- Activity (PA-1 [13]): inactive
- Activity (JAR [25]): Active
- Activity (C2C12): Toxic
